Measured values: ChEMBL document CHEMBL4118021, “Studies of TAK1-centered polypharmacology with novel covalent TAK1 inhibitors” (Bioorg Med Chem, 2017)

Tests used:
[1] = biological target: Cyclin-dependent kinase 2 (Homo sapiens) (UniProt P24941); assay: Inhibition of CDK2 in human SKCO1 cells at 1 uM after 4 hrs using biotin labeled DLKPQNLLINTEGAIK probe by mass-spectrometric analysis relative to control; type: cell-based
[2] = biological target: Epidermal growth factor receptor (Homo sapiens) (UniProt P00533); assay: Inhibition of EGFR in human SKCO1 cells at 1 uM after 4 hrs using biotin labeled LLGAEEKEYHAEGGKVPIK probe by mass-spectrometric analysis relative to control; type: cell-based
[3] = biological target: Epidermal growth factor receptor (Homo sapiens) (UniProt P00533); assay: Inhibition of EGFR in human SKCO1 cells at 1 uM after 4 hrs using biotin labeled IPVAIKELR probe by mass-spectrometric analysis relative to control; type: cell-based
[4] = biological target: Glycogen synthase kinase-3 alpha (Homo sapiens) (UniProt P49840); assay: Inhibition of GSK3A in human SKCO1 cells at 1 uM after 4 hrs using biotin labeled DIKPQNLLVDPDTAVLK probe by mass-spectrometric analysis relative to control; type: cell-based
Glycogen synthase kinase-3 alpha (Homo sapiens), sequence (P49840 2-483 limits assumed): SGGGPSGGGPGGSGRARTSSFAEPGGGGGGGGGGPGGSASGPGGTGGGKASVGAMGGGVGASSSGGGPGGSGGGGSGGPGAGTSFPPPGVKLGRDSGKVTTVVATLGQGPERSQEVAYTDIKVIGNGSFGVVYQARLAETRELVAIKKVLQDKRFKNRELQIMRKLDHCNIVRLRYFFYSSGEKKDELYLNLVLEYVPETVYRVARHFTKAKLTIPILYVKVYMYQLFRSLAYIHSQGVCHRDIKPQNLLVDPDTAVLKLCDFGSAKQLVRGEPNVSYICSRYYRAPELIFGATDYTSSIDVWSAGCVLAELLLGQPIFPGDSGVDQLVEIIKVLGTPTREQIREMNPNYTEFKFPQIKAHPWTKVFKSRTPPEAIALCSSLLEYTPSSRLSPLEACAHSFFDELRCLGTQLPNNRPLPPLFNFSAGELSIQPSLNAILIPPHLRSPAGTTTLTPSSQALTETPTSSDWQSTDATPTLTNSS

[5] = biological target: T1, Serine/threonine-protein kinase 4 (Homo sapiens) (UniProt Q13043); assay: Inhibition of MST1 in human SKCO1 cells at 1 uM after 4 hrs using biotin labeled ETGQIVAIKQVPVESDLQEIIK probe by mass-spectrometric analysis relative to control; type: cell-based
T1 sequence (whole entry): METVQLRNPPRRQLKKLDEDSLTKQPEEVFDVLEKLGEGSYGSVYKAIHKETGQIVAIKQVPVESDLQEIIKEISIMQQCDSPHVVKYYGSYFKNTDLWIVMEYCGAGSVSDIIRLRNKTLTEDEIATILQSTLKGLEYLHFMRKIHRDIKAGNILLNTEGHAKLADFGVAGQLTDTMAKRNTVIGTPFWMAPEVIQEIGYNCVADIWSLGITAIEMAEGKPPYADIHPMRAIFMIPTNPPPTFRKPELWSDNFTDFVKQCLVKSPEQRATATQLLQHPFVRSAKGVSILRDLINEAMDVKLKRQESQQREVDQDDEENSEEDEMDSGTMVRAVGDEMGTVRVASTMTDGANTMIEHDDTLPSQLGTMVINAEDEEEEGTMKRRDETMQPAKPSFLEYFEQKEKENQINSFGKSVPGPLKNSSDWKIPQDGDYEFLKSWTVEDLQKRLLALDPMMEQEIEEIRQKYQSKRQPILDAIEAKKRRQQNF
In short: (§1)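 Live SK-CO-1 cells exposed to compound at 1 μM or DMSO for 4 h (KiNativ). Lysates then labeled with lysine-reactive ATP/ADP-biotin probe, and probe-labeled kinase peptides quantified by mass spectrometry. Percent inhibition of probe-dependent recovery calculated relative to DMSO-treated cells.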

[6] = biological target: Serine/threonine-protein kinase PLK1 (Homo sapiens) (UniProt P53350); assay: Inhibition of PLK1 in human SKCO1 cells at 1 uM after 4 hrs using biotin labeled CFEISDADTKEVFAGKIVPK probe by mass-spectrometric analysis relative to control; type: cell-based; in short: as §1
Serine/threonine-protein kinase PLK1 (Homo sapiens), sequence (P53350 whole entry, the tested form may be a part): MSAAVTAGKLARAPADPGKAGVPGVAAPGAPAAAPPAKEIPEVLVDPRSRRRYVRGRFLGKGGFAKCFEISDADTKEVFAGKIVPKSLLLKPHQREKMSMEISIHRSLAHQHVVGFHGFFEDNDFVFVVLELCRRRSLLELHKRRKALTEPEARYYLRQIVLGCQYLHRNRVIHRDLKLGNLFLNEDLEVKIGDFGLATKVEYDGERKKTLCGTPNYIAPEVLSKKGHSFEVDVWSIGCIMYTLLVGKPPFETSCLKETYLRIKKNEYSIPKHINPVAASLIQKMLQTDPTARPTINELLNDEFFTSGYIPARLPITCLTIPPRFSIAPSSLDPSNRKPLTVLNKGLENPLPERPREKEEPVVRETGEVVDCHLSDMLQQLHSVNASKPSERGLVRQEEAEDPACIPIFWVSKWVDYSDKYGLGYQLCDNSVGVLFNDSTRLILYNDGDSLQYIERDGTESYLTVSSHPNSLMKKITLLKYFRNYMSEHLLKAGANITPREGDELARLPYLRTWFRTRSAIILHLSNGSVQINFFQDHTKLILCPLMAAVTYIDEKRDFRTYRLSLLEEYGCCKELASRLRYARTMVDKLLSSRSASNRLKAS

[7] = biological target: Ribosomal protein S6 kinase alpha-1 (Homo sapiens) (UniProt Q15418); assay: Inhibition of RSK1 domain1 in human SKCO1 cells at 1 uM after 4 hrs using biotin labeled LTDFGLSKEAIDHEKK probe by mass-spectrometric analysis relative to control; type: cell-based; in short: as §1
Ribosomal protein S6 kinase alpha-1 (Homo sapiens), sequence (Q15418 whole entry, the tested form may be a part): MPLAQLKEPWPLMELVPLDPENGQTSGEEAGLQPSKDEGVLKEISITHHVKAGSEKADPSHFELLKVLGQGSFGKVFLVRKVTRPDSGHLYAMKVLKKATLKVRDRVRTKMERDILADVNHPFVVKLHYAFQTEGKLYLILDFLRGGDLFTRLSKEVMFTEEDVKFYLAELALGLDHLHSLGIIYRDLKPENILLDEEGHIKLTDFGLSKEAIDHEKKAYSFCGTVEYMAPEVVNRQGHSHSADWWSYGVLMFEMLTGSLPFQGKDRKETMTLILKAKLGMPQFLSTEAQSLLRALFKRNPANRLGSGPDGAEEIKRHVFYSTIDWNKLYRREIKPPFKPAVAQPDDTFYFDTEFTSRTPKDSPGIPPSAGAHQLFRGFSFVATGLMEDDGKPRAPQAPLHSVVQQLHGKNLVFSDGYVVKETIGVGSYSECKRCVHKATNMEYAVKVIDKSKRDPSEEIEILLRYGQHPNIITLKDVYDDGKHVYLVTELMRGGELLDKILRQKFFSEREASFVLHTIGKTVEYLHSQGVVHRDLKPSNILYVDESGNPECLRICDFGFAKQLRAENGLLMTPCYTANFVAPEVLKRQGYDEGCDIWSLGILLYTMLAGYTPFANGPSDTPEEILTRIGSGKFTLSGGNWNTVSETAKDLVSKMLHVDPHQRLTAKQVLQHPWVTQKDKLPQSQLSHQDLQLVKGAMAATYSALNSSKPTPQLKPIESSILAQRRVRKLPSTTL

[8] = biological target: T2, Dual specificity protein kinase TTK (Homo sapiens) (UniProt P33981); assay: Inhibition of TTK in human SKCO1 cells at 1 uM after 4 hrs using biotin labeled NMLEAVHTIHQHGIVHSDLKPANFLIDGMLK probe by mass-spectrometric analysis relative to control; type: cell-based; in short: as §1
T2 sequence (whole entry): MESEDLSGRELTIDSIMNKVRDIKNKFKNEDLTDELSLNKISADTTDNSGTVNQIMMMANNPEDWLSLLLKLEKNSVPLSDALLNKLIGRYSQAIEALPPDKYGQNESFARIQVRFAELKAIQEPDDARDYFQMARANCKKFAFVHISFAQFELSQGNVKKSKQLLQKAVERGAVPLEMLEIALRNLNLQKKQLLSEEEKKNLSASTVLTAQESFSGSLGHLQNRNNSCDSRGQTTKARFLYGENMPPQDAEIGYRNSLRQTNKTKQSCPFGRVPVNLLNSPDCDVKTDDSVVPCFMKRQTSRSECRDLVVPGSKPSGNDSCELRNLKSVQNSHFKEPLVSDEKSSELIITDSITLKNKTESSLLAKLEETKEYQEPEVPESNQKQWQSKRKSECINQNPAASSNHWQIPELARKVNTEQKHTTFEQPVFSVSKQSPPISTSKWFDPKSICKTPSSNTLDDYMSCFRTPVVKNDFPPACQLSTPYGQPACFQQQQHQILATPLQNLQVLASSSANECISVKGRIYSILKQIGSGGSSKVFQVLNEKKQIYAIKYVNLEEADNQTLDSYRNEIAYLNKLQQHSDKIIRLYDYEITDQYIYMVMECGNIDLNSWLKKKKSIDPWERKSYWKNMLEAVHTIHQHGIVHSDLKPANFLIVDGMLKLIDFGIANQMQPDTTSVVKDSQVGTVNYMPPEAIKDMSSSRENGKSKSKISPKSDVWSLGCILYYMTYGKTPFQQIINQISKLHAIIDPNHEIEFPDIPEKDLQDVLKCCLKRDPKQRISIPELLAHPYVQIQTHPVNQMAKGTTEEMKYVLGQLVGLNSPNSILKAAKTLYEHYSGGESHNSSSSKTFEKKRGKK

[9] = biological target: Mitogen-activated protein kinase kinase kinase 20 (Homo sapiens) (UniProt Q9NYL2); assay: Inhibition of ZAK in human SKCO1 cells at 1 uM after 4 hrs using biotin labeled WISQDKEVAVKK probe by mass-spectrometric analysis relative to control; type: cell-based; in short: as §1
Mitogen-activated protein kinase kinase kinase 20 (Homo sapiens), sequence (Q9NYL2 2-800 limits assumed): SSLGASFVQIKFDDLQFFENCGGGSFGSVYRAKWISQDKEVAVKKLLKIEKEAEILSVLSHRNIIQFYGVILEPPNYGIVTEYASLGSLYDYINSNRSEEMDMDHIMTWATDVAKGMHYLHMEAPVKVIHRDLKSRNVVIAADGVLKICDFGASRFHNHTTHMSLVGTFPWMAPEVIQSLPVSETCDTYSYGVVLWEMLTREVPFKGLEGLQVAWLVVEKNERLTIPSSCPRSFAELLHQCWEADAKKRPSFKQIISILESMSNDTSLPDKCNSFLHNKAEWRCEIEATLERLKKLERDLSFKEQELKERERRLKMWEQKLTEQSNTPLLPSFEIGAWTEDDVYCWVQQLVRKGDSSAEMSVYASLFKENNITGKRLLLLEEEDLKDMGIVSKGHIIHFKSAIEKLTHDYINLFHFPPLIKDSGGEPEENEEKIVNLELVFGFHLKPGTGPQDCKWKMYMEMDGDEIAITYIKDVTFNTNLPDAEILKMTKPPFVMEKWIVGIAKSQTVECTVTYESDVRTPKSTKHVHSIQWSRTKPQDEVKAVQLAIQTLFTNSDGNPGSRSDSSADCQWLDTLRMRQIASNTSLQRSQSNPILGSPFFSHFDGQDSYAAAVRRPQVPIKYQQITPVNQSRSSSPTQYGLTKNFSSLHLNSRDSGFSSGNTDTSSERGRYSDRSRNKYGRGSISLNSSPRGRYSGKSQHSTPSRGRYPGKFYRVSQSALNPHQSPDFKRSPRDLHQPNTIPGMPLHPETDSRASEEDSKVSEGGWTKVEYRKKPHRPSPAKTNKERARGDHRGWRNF

[10] = biological target: STE20-like serine/threonine-protein kinase SLK (Homo sapiens) (UniProt Q9H2G2); assay: Inhibition of SLK in human SKCO1 cells at 1 uM after 4 hrs using biotin labeled DLKAGNILFTLDGDIK probe by mass-spectrometric analysis relative to control
STE20-like serine/threonine-protein kinase SLK (Homo sapiens), sequence (Q9H2G2 whole entry, looked up): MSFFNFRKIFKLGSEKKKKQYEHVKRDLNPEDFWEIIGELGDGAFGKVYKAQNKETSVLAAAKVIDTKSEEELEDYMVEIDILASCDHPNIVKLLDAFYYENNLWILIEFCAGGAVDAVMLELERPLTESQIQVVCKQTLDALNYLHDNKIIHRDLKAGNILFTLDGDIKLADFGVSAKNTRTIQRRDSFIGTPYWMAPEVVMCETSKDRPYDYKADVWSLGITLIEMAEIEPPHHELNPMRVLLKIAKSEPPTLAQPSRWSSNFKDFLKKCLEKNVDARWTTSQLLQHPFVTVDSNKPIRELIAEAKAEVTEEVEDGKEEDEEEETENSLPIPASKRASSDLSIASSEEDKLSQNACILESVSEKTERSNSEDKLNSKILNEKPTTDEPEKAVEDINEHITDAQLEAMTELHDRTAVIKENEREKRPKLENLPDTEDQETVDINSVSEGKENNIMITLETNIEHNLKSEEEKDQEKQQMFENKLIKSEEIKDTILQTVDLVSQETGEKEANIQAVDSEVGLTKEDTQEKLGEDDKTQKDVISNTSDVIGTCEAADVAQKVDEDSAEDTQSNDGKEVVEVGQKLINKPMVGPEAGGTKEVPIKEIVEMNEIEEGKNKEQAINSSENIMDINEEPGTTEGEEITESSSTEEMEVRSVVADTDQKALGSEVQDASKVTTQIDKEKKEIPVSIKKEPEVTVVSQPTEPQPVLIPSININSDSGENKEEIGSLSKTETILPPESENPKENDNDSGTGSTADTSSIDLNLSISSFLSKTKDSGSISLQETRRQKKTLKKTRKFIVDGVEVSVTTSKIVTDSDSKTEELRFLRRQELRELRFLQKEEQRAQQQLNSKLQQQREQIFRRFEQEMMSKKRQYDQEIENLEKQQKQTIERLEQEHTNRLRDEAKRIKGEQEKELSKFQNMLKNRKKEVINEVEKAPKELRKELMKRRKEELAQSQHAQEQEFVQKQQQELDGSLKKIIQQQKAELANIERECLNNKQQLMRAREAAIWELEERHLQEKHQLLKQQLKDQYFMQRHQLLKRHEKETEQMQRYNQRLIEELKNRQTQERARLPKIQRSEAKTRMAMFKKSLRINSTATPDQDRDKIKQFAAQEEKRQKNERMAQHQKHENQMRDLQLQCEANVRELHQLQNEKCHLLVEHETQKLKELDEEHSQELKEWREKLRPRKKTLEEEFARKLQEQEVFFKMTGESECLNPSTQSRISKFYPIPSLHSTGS

[11] = biological target: Aurora kinase A (Homo sapiens) (UniProt O14965); assay: Inhibition of AurA in human SKCO1 cells at 1 uM after 4 hrs using biotin labeled DIKPENLLLGSAGELK probe by mass-spectrometric analysis relative to control
Aurora kinase A (Homo sapiens), sequence (O14965 whole entry, looked up): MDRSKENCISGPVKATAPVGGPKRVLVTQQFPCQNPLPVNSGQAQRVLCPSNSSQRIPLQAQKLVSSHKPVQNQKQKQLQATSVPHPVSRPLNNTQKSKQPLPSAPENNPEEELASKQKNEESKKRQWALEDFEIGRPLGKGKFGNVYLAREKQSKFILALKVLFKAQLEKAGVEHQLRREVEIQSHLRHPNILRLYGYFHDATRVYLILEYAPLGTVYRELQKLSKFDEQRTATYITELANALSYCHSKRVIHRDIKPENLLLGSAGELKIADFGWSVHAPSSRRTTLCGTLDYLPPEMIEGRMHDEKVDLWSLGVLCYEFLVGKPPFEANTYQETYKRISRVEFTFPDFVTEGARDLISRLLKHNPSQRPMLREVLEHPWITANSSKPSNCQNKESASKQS

Row | SMILES | inhibition [1] [%] | inhibition [2] [%] | inhibition [3] [%] | inhibition [4] [%] | inhibition [5] [%] | inhibition [6] [%] | inhibition [7] [%] | inhibition [8] [%] | inhibition [9] [%] | inhibition [10] [%] | inhibition [11] [%]
1 | C=CC(=O)Nc1ccccc1Nc1nc(Nc2ccc(N3CCN(C)CC3)cc2)ncc1Cl | 18.7 | 47.6 | 46.2 | -2.8 | -6.4 | 54.6 | 56.2 | 40.6 | 26 | 76.3 | 89.1
2 | COc1cc(O)c2c(c1)/C=C/C[C@H](O)[C@H](O)C(=O)/C=C\C[C@H](C)OC2=O | 30 | 14.5 | 6.2 | 4.3 | -4.7 | 61.5 | 54.5 | 32.5 | 87.5 | 66 | 56.3
3 | C=CC(=O)Nc1ccccc1Oc1nc(Nc2cnn(CCOC)c2)ncc1Cl | 33.1 | 28.6 | 17.1 | 15.2 | -0.9 | 59.9 | 33.5 | 25.4 | -9.2 | 61.2 | 48.4
